In ChEMBL document CHEMBL1152541, “Staurosporine tethered peptide ligands that target cAMP-dependent protein kinase (PKA): optimization and selectivity profiling” (Bioorg Med Chem, 2009):
One block for each compound: values may come before it. *1 amine or outer side, *2 acyl side, *3 side chain or, on linkers, in order; H or OH if unused. Where a SMILES comes first, the peptide text is derived from it. Bridges are numbered along the chain shown (N, C = ends). [ ]: non-standard residue; d: D form. The star is where a group is joined. Staurosporine = CO[C@@H]1[C@H](N(C)*)C[C@H]2O[C@]1(C)n1c3ccccc3c3c4c(c5c6ccccc6n2c5c31)C(=O)NC4; Suc = O=C(CCC(=O)[*:2])[*:1]; Dap = NC[C@H](N)C(=O)O; βAla = NCCC(=O)O

How the values were obtained:
[1] = molecular target: MAP kinase-interacting serine/threonine-protein kinase 1 (Homo sapiens) (UniProt Q9BUB5); experiment: Binding affinity to human MKNK1 at 500 nM by cell-based competition binding assay relative to control in presence of DTT
Sequence of MAP kinase-interacting serine/threonine-protein kinase 1 (Homo sapiens) (Q9BUB5 whole entry, looked up): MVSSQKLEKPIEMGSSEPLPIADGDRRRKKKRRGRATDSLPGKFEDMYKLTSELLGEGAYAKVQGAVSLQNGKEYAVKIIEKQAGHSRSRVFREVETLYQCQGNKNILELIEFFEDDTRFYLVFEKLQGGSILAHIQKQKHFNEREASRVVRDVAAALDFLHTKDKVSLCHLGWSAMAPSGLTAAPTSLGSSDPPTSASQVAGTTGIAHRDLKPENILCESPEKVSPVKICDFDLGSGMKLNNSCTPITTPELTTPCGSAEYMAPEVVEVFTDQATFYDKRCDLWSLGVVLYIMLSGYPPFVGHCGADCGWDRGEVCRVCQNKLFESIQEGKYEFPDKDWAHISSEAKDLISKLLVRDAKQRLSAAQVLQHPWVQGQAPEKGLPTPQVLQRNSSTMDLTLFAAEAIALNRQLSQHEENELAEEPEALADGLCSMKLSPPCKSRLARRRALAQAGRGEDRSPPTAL

[2] = molecular target: T1, 3-phosphoinositide-dependent protein kinase 1 (Homo sapiens) (UniProt O15530); experiment: Binding affinity to human PDPK1 at 500 nM by cell-based competition binding assay relative to control in presence of DTT
T1 sequence (whole entry): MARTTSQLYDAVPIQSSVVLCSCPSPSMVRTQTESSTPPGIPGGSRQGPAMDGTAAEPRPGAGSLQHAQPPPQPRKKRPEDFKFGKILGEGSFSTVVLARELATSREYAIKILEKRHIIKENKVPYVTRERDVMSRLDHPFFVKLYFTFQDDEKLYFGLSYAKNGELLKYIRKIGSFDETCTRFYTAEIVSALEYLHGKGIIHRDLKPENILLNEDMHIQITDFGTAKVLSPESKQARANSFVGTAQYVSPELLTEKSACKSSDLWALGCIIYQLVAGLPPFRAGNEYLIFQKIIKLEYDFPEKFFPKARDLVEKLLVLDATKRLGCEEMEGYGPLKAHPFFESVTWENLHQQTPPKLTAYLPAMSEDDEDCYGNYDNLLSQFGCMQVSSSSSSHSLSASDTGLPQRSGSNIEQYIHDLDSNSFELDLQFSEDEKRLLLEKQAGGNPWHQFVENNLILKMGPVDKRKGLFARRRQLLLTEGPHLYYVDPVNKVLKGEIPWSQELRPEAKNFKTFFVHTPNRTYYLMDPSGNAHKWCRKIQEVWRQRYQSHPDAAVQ

[3] = molecular target: Angiopoietin-1 receptor (Homo sapiens) (UniProt Q02763); experiment: Binding affinity to human TIE2 at 500 nM by cell-based competition binding assay relative to control in presence of DTT
Sequence of Angiopoietin-1 receptor (Homo sapiens) (Q02763 whole entry): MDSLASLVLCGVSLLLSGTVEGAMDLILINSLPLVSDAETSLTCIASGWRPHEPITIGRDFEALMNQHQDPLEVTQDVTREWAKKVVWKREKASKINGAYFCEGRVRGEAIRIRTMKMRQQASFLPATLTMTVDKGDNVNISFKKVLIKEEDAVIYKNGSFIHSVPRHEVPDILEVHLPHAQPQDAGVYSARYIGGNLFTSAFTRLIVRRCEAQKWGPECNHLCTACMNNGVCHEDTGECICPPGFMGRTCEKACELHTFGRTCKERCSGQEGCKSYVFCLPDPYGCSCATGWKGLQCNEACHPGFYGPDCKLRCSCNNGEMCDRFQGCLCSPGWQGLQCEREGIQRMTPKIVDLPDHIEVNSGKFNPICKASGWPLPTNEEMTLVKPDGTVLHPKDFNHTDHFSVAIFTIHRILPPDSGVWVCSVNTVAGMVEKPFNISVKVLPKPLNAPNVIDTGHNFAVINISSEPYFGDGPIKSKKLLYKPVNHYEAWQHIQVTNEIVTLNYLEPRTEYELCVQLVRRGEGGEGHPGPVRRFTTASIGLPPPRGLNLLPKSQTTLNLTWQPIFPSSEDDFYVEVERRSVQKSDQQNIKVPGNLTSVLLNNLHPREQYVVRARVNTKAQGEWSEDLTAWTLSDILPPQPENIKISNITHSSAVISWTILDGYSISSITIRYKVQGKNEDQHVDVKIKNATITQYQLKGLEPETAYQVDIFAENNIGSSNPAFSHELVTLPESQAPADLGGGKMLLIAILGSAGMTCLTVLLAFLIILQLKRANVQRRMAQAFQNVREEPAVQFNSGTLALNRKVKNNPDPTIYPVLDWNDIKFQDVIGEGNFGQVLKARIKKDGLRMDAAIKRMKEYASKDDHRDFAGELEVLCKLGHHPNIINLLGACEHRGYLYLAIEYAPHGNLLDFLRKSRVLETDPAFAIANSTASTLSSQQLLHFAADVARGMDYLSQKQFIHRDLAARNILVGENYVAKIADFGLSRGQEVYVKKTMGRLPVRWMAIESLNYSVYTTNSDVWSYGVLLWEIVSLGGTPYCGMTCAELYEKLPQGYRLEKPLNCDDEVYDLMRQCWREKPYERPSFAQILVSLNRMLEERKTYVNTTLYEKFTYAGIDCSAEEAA

[4] = molecular target: Cyclin-dependent kinase 2 (Homo sapiens) (UniProt P24941); experiment: Ratio of compound to staurosporine binding affinity to human CDK2 in presence of DTT
[5] = system: Tyrosine-protein kinase ABL1 (Homo sapiens), P00519 [T315I]; experiment: Binding affinity to human ABL1 T315I mutant at 500 nM by cell-based competition binding assay relative to control in presence of DTT
Summary of the method: (§1)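 Kinase binding profiling ran on a commercial (Ambit) competitive binding screen against a panel of 90 kinases. The screen used reducing conditions with 7.5 mM DTT. To withstand the DTT, the bivalent ligand was tested as its amide isostere, with the disulfide replaced. A staurosporine derivative carrying a 3 β-alanine linker was run as the reference compound.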

[6] = molecular target: T2, NUAK family SNF1-like kinase 2 (Homo sapiens) (UniProt Q9H093); experiment: Binding affinity to human SNARK at 200 nM by cell-based competition binding assay relative to control in presence of DTT
T2 sequence (whole entry): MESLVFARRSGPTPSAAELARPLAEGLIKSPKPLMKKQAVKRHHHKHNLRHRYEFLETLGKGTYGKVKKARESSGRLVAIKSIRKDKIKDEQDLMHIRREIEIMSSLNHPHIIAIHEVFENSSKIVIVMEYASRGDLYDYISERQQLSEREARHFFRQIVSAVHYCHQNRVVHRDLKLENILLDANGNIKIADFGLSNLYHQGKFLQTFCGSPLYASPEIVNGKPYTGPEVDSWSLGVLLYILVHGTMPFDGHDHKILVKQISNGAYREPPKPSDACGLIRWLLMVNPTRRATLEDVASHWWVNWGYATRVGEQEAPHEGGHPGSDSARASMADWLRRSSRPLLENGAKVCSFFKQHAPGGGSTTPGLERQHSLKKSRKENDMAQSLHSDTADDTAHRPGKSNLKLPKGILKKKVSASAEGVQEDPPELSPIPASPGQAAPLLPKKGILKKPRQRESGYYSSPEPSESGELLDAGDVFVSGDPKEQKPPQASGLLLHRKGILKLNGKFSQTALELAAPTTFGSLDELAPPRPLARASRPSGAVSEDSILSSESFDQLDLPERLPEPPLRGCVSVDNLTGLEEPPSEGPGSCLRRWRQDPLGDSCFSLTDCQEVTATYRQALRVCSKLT

[7] = molecular target: Serine/threonine-protein kinase B-raf (Homo sapiens) (UniProt P15056); experiment: Binding affinity to human BRAF at 200 nM by cell-based competition binding assay relative to control in presence of DTT; summary of the method: as §1
[8] = molecular target: Mitogen-activated protein kinase kinase kinase 4 (Homo sapiens) (UniProt Q9Y6R4); experiment: Binding affinity to human MAP3K4 at 200 nM by cell-based competition binding assay relative to control in presence of DTT
Summary of the method: (§2)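 Competition binding screen (Ambit) across a panel of 90 kinases, scoring test ligand displacement of each kinase's binding relative to control. The screen ran under reducing conditions with 7.5 mM DTT.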

[9] = molecular target: Aurora kinase B (Homo sapiens) (UniProt Q96GD4); experiment: Binding affinity to human aurora kinase B at 200 nM by cell-based competition binding assay relative to control in presence of DTT
Sequence of Aurora kinase B (Homo sapiens) (Q96GD4 whole entry): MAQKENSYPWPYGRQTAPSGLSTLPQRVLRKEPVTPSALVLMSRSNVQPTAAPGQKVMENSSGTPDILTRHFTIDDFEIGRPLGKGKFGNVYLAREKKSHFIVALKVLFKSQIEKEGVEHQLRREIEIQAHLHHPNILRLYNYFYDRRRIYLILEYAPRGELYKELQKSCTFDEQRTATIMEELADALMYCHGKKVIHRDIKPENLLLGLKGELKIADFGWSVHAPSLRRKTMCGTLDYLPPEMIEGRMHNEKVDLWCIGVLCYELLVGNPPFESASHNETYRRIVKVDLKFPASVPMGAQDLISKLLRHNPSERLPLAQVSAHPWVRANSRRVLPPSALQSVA

[10] = system: Mast/stem cell growth factor receptor Kit (Homo sapiens), P10721 [D816V]; experiment: Binding affinity to human KIT D816V mutant at 200 nM by cell-based competition binding assay relative to control in presence of DTT; summary of the method: as §2
Sequence of Mast/stem cell growth factor receptor Kit (Homo sapiens), P10721 [D816V] (P10721 whole entry D816V, canonical isoform): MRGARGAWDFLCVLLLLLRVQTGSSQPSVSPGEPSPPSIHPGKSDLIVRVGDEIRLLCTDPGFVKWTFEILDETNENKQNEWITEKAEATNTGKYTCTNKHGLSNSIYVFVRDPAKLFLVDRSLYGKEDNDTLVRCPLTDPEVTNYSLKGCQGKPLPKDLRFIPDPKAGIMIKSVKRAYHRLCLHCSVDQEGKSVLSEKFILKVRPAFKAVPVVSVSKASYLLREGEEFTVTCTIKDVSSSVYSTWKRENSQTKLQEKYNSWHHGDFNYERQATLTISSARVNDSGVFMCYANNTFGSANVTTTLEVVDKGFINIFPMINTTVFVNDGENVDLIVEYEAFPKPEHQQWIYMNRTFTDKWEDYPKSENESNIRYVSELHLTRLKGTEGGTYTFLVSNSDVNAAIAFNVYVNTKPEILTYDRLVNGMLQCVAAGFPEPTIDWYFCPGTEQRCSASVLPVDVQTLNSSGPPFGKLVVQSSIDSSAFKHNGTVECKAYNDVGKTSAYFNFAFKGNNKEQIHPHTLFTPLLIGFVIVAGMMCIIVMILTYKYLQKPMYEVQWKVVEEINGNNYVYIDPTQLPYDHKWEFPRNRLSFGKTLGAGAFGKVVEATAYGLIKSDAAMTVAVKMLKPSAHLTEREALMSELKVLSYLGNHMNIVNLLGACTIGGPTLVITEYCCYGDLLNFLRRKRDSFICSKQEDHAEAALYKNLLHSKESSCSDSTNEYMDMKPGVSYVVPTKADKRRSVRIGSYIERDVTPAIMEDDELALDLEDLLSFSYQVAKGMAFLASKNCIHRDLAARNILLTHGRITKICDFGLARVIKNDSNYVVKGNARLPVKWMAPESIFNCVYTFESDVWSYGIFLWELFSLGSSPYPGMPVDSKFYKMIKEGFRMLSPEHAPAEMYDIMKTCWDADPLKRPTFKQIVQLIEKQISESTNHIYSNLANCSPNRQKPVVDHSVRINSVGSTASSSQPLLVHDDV

[11] = molecular target: Phosphatidylinositol 4,5-bisphosphate 3-kinase catalytic subunit gamma isoform (Homo sapiens) (UniProt P48736); experiment: Binding affinity to human PIK3Cgamma at 200 nM by cell-based competition binding assay relative to control in presence of DTT
[12] = molecular target: Cyclin-dependent kinase 16 (Homo sapiens) (UniProt Q00536); experiment: Binding affinity to human PCTK1 at 200 nM by cell-based competition binding assay relative to control in presence of DTT
Sequence of Cyclin-dependent kinase 16 (Homo sapiens) (Q00536 whole entry): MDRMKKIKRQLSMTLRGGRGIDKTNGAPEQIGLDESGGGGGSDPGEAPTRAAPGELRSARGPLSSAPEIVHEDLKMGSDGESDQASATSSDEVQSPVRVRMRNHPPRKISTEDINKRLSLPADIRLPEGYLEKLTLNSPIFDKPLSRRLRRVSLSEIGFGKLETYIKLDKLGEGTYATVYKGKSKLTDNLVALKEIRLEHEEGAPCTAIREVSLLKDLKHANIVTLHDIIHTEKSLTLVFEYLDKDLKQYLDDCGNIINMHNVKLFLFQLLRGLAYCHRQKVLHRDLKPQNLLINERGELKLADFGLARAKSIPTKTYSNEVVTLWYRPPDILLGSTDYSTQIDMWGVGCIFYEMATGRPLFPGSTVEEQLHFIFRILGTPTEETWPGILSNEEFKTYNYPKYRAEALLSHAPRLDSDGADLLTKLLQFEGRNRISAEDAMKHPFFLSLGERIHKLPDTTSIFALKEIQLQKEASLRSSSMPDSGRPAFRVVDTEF

[13] = molecular target: Mitogen-activated protein kinase kinase kinase 9 (Homo sapiens) (UniProt P80192); experiment: Binding affinity to human MLK1 at 200 nM by cell-based competition binding assay relative to control in presence of DTT
Sequence of Mitogen-activated protein kinase kinase kinase 9 (Homo sapiens) (P80192 whole entry, looked up): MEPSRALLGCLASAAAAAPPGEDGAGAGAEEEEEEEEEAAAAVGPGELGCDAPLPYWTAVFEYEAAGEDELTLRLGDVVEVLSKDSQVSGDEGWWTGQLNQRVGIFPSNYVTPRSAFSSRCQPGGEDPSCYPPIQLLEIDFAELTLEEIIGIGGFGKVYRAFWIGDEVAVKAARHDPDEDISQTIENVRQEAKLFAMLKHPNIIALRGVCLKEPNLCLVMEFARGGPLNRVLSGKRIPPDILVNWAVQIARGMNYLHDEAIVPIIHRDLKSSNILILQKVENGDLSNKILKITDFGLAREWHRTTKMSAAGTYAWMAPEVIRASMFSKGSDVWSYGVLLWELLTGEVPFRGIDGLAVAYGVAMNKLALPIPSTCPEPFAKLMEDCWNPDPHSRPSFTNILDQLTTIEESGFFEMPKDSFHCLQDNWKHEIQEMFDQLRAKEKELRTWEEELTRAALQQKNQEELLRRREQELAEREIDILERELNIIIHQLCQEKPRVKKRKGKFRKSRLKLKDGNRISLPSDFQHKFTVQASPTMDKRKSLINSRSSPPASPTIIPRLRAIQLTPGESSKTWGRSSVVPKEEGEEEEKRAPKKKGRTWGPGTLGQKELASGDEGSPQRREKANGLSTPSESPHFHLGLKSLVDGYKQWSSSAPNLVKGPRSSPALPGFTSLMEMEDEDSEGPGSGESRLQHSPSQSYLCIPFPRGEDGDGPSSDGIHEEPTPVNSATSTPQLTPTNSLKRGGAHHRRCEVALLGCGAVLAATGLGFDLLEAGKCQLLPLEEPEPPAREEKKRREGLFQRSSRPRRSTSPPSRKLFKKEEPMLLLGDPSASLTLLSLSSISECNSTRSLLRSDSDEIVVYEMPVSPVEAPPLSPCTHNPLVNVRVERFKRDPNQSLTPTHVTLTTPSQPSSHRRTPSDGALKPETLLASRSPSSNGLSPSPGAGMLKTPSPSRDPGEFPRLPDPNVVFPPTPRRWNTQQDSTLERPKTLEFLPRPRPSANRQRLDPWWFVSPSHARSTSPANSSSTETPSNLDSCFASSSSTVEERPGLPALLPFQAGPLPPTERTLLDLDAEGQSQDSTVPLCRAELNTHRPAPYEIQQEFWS

[14] = molecular target: Tyrosine-protein kinase ABL1 (Homo sapiens) (UniProt P00519); experiment: Binding affinity to human ABL1 at 50 nM by cell-based competition binding assay relative to control in presence of DTT; summary of the method: as §1

Activity [1]: 82%
Activity [2]: 18%
Activity [3]: 38%
Selectivity ratio [4]: 50
Activity [5]: 35%
Compound: CO[C@@H]1[C@H](N(C)C(=O)CCC(=O)NCCC(=O)NCCC(=O)NCCC(N)=O)C[C@H]2O[C@]1(C)n1c3ccccc3c3c4c(c5c6ccccc6n2c5c31)C(=O)NC4

Activity [6]: 0.45%
Activity [7]: 100%
Activity [8]: 94%
Activity [9]: 5.8%
Activity [10]: 0.65%
Activity [11]: 100%
Activity [12]: 94%
Activity [13]: 0.65%
Compound: CO[C@@H]1[C@H](N(C)C(=O)CCC(=O)NCCC(=O)NCCC(=O)NCCC(=O)NCCC(=O)NCCC(=O)NCCC(=O)NCCC(=O)N[C@H]2CSSC[C@@H](C(=O)NCC(N)=O)NC(=O)CNC(=O)[C@H](Cc3ccccc3)NC(=O)[C@H](C(C)C)NC(=O)[C@H](CCCNC(=N)N)NC(=O)[C@H](Cc3ccccc3)NC(=O)[C@H](C(C)C)NC2=O)C[C@H]2O[C@]1(C)n1c3ccccc3c3c4c(c5c6ccccc6n2c5c31)C(=O)NC4 ({Staurosporine-Suc-βAla-βAla-βAla-βAla-βAla-βAla-βAla}-CVFRVFGCG-NH2; disulfide 1-8)

Activity [14]: 94%
Compound: CO[C@@H]1[C@H](N(C)C(=O)CCC(=O)NCCC(=O)NCCC(=O)NCCC(=O)NCCC(=O)NCCC(=O)NCCC(=O)NCCC(=O)N[C@H]2CNC(=O)C[C@@H](C(N)=O)NC(=O)CNC(=O)[C@H](Cc3ccccc3)NC(=O)[C@H](C(C)C)NC(=O)[C@H](CCCNC(=N)N)NC(=O)[C@H](Cc3ccccc3)NC(=O)[C@H](C(C)C)NC2=O)C[C@H]2O[C@]1(C)n1c3ccccc3c3c4c(c5c6ccccc6n2c5c31)C(=O)NC4 ({Staurosporine-Suc-βAla-βAla-βAla-βAla-βAla-βAla-βAla}-[Dap]VFRVFGD-NH2; lactam 1-8)
